17 compounds from ChEMBL document CHEMBL3352012, “Synthesis and evaluation of novel podophyllotoxin derivatives as potential antitumor agents” (Eur J Med Chem, 2014) can be followed below.

Calls of active or inactive are those of the source. No cut-off for these calls is given here.

Test [1] in a line: Cytotoxicity against human K562/A02 cells after 48 hrs by MTT assay. It is filed as functional, cell-based. The note with it: K562/A02, 48 h. The essentials:
(§1)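 Cells kept in RPMI-1640 with 10% FBS, 2 mmol/L glutamine, penicillin and streptomycin at 37 °C, 5% CO2. Seeded at 5 × 10³ cells/well and left 24 h to attach, then exposed to compounds or etoposide reference for 48 h. MTT (5 mg/mL) added for 4 h at 37 °C, supernatant removed, formazan dissolved in DMSO, absorbance read at 490 nm.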
In general terms: Tetrazolium dyes change colour on reduction, which living cells bring about.

Test [2] deals with K562. The experiment in a line: Cytotoxicity against human K562 cells after 48 hrs by MTT assay. The test is classed as functional, cell-based. The note with it: K562, 48 h. The essentials:
as §1

Test [3] relates to K562. The test is described as follows: Resistance index, ratio of IC50 for human K562/A02 cells to IC50 for human K562 cells. The test is classed as functional.
Test [4] relates to HeLa. The test is described as follows: Cytotoxicity against human HeLa cells after 48 hrs by MTT assay. The test is classed as functional, cell-based. A digest of the protocol:
as §1

In test [5] the test system is K562/A02. The test is described as follows: Induction of apoptosis in human K562/A02 cells assessed as early apoptotic cells level at 6 uM after 48 hrs by Annexin V-FITC and propidium iodide double staining based flow cytometry (reference value: 6.23%). It is filed as functional. Background: Flow cytometry measures light scatter and fluorescence of single cells or particles in a stream.

For test [6], the system named is K562/A02. The test is described as follows: Induction of apoptosis in human K562/A02 cells assessed as necrotic cells level at 6 uM after 48 hrs by Annexin V-FITC and propidium iodide double staining based flow cytometry (reference value: 1.53%). The test is classed as functional.
For test [7], the system named is K562/A02. The experiment in a line: Induction of apoptosis in human K562/A02 cells assessed as viable cells level at 6 uM after 48 hrs by Annexin V-FITC and propidium iodide double staining based flow cytometry (reference value: 90.7%). The test is classed as functional.
In test [8] the test system is K562/A02. The test is described as follows: Induction of apoptosis in human K562/A02 cells assessed as late apoptotic cells level at 6 uM after 48 hrs by Annexin V-FITC and propidium iodide double staining based flow cytometry (reference value: 1.58%). It is filed as functional.
Test [9] is described as follows: Reduction in MDR1 mRNA expression in human K562/A02 cells at 6 uM incubated for 48 hrs by RT-PCR method. The test is classed as functional, cell-based. The essentials:
(§2)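 K562 and K562/A02 cells seeded 1 × 10⁵/well in 10% FCS/RPMI-1640; compound added 24 h later, then cultured another 48 h. Total RNA extracted with Trizol, checked at 260/280 nm, reverse transcribed; MDR-1 (157 bp) and β-actin (540 bp) amplified, products run on agarose gel, stained, MDR-1 normalised to β-actin against untreated control.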

Test [10] in a line: Reduction in MDR1 mRNA expression in human K562/A02 cells at 6 uM incubated for 48 hrs by RT-PCR method relative to untreated control. It is filed as functional, cell-based. A digest of the protocol:
as §2

Regarding `COc1cc([C@@H]2c3cc4c(cc3[C@@H](NCc3ccc(C)o3)[C@H]3COC(=O)[C@H]23)OCO4)cc(OC)c1O`, the IC50 in [1] was over 1000 µM; in [2], 65.9 µM; in test [4], 60.5 µM. Further, the “Ratio IC50” value in test [3] was 34.23.

On to `COc1cc([C@@H]2c3cc4c(cc3[C@@H](O[C@@H]3O[C@@H]5CO[C@@H](C)O[C@H]5[C@H](O)[C@H]3O)[C@H]3COC(=O)[C@H]23)OCO4)cc(OC)c1O` [ETOPOSIDE], for which the Activity in [5] came out at 28.4%; in test [6], 2.52%; in test [7], 61.1%; in test [8] it was 7.98%. Also, the IC50 in test [1] was found to be 235 µM; in test [2] it was 3.39 µM. The “Ratio IC50” value in [3] was found to be 69.29. For the same compound, the “MDR1 mRNA reduction (qualitative)” value in [9] is “Active”.

Consider `CCN(CC)Cc1ccc(CN[C@@H]2c3cc4c(cc3[C@@H](c3cc(OC)c(O)c(OC)c3)[C@H]3C(=O)OC[C@@H]32)OCO4)o1`, for which the figures for the IC50 in test [1], in test [2] and in test [4] were over 1000 µM, 8.25 µM and 6.38 µM, respectively. In test [10], the inhibition was determined as 35%. Moreover, the “Ratio IC50” value in test [3] was over 100. Moreover, the “MDR1 mRNA reduction (qualitative)” value in test [9] was “Active”.

As for `COc1cc([C@@H]2c3cc4c(cc3[C@@H](NCc3ccc(CN(C)C)o3)[C@H]3COC(=O)[C@H]23)OCO4)cc(OC)c1O`, the figures for the IC50 in test [1], in [2] and in test [4] were 70.1 µM, 7.89 µM and 0.51 µM, respectively. Further, the “Ratio IC50” value in [3] is reported as 8.89.

Regarding `COc1cc([C@@H]2c3cc4c(cc3[C@@H](NCc3ccco3)[C@H]3COC(=O)[C@H]23)OCO4)cc(OC)c1OC`, the IC50 is 10.9 µM in [1], 5.78 µM in [2] and 1.53 µM in test [4]. For the same compound, the “Ratio IC50” value in test [3] is 1.89.

For the compound `COc1cc([C@@H]2c3cc4c(cc3[C@@H](NCc3ccc(CN5CCN(C)CC5)o3)[C@H]3COC(=O)[C@H]23)OCO4)cc(OC)c1OC`, the IC50 in test [1] was over 1000 µM; in test [2] it was over 100 µM; in [4], 15.3 µM. For the same compound, in [3], the “Ratio IC50” value is listed as over 100.

As for `COc1cc([C@@H]2c3cc4c(cc3[C@@H](NCc3ccc(C)o3)[C@H]3COC(=O)[C@H]23)OCO4)cc(OC)c1OC`, the results for the IC50 in test [1], in test [2] and in [4] were 10.1 µM, 6.79 µM and 1.94 µM, respectively. Also, the “Ratio IC50” value in test [3] is 1.48.

Take `COc1cc([C@@H]2c3cc4c(cc3[C@@H](NCc3ccc(CN(C)C)o3)[C@H]3COC(=O)[C@H]23)OCO4)cc(OC)c1OC`: the IC50 stood at 35.3 µM in test [1], 6.91 µM in test [2] and 14.2 µM in test [4]. Moreover, the “Ratio IC50” value in [3] is 5.11.

Turning to `COc1cc([C@@H]2c3cc4c(cc3[C@@H](NCc3ccc([N+](=O)[O-])o3)[C@H]3COC(=O)[C@H]23)OCO4)cc(OC)c1O`, the figures for the IC50 in test [1], in [2] and in [4] were 59.2 µM, 9.24 µM and 6.64 µM, respectively. In test [3], the “Ratio IC50” value is 6.41.

With `COc1cc([C@@H]2c3cc4c(cc3[C@H](O)[C@H]3COC(=O)[C@H]23)OCO4)cc(OC)c1OC` [PODOFILOX], the midpoint of inhibition in test [1], the IC50, lay at 0.17 µM. In addition, the “Ratio IC50” value in test [3] is 5.667.

With `CCN1CCN(Cc2ccc(CN[C@@H]3c4cc5c(cc4[C@@H](c4cc(OC)c(OC)c(OC)c4)[C@H]4C(=O)OC[C@@H]43)OCO5)o2)CC1`, the IC50 in [1] was over 1000 µM; in test [2], over 100 µM; in test [4], over 100 µM. In test [3], the “Ratio IC50” value is recorded as over 100.

As to `COc1cc([C@@H]2c3cc4c(cc3[C@@H](NCc3ccco3)[C@H]3COC(=O)[C@H]23)OCO4)cc(OC)c1O`, the IC50 in test [1] is over 1000 µM; in [2] it was over 100 µM; in test [4], 70.5 µM. Also, the “Ratio IC50” value in [3] is on record as over 100.

Turning to `COc1cc([C@@H]2c3cc4c(cc3[C@@H](NCc3ccc(CN5CCCC5)o3)[C@H]3COC(=O)[C@H]23)OCO4)cc(OC)c1O`, the IC50 in test [1] was determined as 24.7 µM; in test [2], 5.28 µM; in [4] it was 1.21 µM. The “Ratio IC50” value in [3] is reported as 4.67. Besides, the “MDR1 mRNA reduction (qualitative)” value in test [9] was “Active”.

Turning to `COc1cc([C@@H]2c3cc4c(cc3[C@@H](NCc3ccc(CN5CCN(C)CC5)o3)[C@H]3COC(=O)[C@H]23)OCO4)cc(OC)c1O`, the IC50 in test [1] was found to be 200 µM; in test [2], 8.13 µM; in test [4], 2.42 µM. In addition, the “Ratio IC50” value in test [3] is given as 24.61.

Consider `COc1cc([C@@H]2c3cc4c(cc3[C@@H](NCc3ccc(CN5CCCC5)o3)[C@H]3COC(=O)[C@H]23)OCO4)cc(OC)c1OC`, for which the IC50 was determined as 40.2 µM in [1], 6.25 µM in [2] and 1.4 µM in test [4]. In addition, the “Ratio IC50” value in test [3] stood at 6.43.

With `CCN1CCN(Cc2ccc(CN[C@@H]3c4cc5c(cc4[C@@H](c4cc(OC)c(O)c(OC)c4)[C@H]4C(=O)OC[C@@H]43)OCO5)o2)CC1`, the IC50 in [1] is 123 µM; in [2], 7.45 µM; in [4], 0.67 µM. In addition, the “Ratio IC50” value in test [3] is given as 16.54.

As to `CCN(CC)Cc1ccc(CN[C@@H]2c3cc4c(cc3[C@@H](c3cc(OC)c(OC)c(OC)c3)[C@H]3C(=O)OC[C@@H]32)OCO4)o1`, the IC50 in [1] was over 1000 µM; in test [2], over 100 µM; in [4], over 100 µM. For the same compound, the “Ratio IC50” value in test [3] was over 100.

By IC50 is commonly meant the point on the concentration scale where inhibition reaches its midpoint. Low readings indicate inhibition by little substance, high ones a need for much substance. Usually inhibition stands for how much of the control response was suppressed. Read a low inhibition as little suppression.
